# A selection: hits, their analogues and other compounds. The true share with any hit is near 5.5%.
# HSV replic up = HSV replication enhancement. maximum fold increase. hit rate 0.005% among 220,000. HSV replication augmentation in cells, fold increase; in the data active = maximum fold increase above about 1.5; inconclusive = no clear call, values can overlap the other calls; tested in PC3 cells
# STAT3 act = increases IL-6 driven STAT3 reporter signal; U3A cells, IL-6 STAT3-luciferase reporter, luminescence; 100% = signal with IL-6 EC80 alone; activation (% of control), % at 5.6 µM; hit rate 0.91% among 190,000; AID 871;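 active = activation above the screen-wide mean of compound activation plus 3 SD, cut at about 130% in these data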;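 note: 0% = background luminescence of wells with medium and substrate only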
#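 Test system: STAT3-luciferase reporter U3A cells; Detection: reporter luminescence signal; Times: 1 h compound pre-exposure, 6 h IL-6 stimulation, 37 °C; Benchmarks: IL-6-only high control; Also added: IL-6 stimulus at 33 ng/mL final.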
# STAT1 act = STAT1 signaling activation. AID 932. NIH 3T3 STAT1-luciferase reporter, IFN-gamma, luminescence; 100% = IFN-gamma alone, no compound. hit rate 2.6% among 200,000. activation (% of control), % at 5.5 µM;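 active = activation above the screen-wide mean activation plus 3 SD, cut at about 130% in these data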;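 note: raw ratio to IFN-gamma control signal so 100% means no change and 0% no light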
# Cl transport mod = KCC2 (human) Cl- transport modulation; KCC2 cells, thallium flux FluoZin-2 fluorescence; Q9H2X9; hit rate 2.2% among 190,000; B-score of Tl+ flux slope (higher = more flux/activation; lower = inhibition) at 10 µM;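 active = thallium flux slope and its plate-corrected score both differing from the plate sample mean at a set confidence after two filtering rounds, in either direction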;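 note: slope of fluorescence scaled to starting intensity during 10 to 20 s after thallium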
# Target sequence (Q9H2X9 whole entry, looked up): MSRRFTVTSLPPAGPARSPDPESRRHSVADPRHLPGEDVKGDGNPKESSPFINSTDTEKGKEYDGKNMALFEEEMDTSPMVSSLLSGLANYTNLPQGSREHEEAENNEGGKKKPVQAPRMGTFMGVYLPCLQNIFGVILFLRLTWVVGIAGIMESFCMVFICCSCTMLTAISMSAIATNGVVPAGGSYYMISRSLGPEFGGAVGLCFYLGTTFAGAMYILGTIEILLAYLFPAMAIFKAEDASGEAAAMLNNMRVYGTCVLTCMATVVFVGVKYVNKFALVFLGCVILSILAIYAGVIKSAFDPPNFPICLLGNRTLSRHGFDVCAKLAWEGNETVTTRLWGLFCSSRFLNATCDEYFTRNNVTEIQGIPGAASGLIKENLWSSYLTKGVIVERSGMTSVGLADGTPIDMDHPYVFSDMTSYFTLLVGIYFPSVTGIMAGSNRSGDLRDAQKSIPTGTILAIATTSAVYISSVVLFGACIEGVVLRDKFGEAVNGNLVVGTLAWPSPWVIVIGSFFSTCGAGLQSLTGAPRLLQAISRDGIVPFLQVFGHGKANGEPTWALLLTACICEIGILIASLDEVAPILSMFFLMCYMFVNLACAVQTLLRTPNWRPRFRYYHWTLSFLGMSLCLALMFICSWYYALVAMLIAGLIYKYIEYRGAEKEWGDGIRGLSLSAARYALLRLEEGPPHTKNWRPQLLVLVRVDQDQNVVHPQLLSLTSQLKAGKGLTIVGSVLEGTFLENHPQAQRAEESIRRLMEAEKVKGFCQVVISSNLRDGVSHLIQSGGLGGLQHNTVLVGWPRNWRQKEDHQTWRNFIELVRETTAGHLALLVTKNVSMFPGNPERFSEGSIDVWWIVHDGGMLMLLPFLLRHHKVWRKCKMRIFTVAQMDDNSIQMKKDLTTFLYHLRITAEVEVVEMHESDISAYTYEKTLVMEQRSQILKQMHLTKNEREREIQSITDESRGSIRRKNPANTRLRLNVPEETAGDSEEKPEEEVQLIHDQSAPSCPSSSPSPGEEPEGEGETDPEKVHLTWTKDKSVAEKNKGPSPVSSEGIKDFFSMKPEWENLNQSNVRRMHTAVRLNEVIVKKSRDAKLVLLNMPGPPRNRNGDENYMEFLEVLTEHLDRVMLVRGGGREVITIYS
# STAT3 inh = STAT3 signaling inhibition. AID 862. inhibition, % at 5.5 µM. U3A cells, IL-6 STAT3-luciferase reporter, luminescence; host cell line lacks STAT1. hit rate 0.89% among 190,000;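 active = inhibition above the mean inhibition across all screened compounds plus 3 SD, cut at about 44% in these data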;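 note: 0% = DMSO only wells and 100% = 100 µM nifuroxazide control wells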
# STAT1 inh = reduces IFN-gamma driven STAT1 reporter signal; NIH 3T3 STAT1-luciferase reporter, luminescence; hit rate 0.35% among 200,000; inhibition, % at 5.5 µM;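 active = inhibition above a set limit, the mean inhibition across all tested compounds plus 3 SD, cut at about 34% in these data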;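 note: 0% = IFN-gamma with DMSO and 100% = IFN-gamma with 300 µM nifuroxazide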
# KCC2 sec1 = confirmation of human KCC2 transport modulators | normalised thallium flux (F/F0 slope) at 10 µM | HEK293-KCC2, thallium flux, FluoZin2 fluorescence; active compounds read high | shares compounds with Cl transport mod | hit rate 15% among 3,700;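 active = thallium flux slope above the same plate's solvent-only control mean plus 3 SD; inconclusive = the two replicate wells disagree; inactive = no significant difference from solvent-only control wells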
# KCC2 bumet counter = thallium flux persisting under bumetanide in KCC2 cells, counter-screen secondary assay; shares compounds with Cl transport mod; HEK293-KCC2 + bumetanide/ouabain, thallium flux FluoZin2; active compounds read high; normalized thallium flux at 10 µM; hit rate 49% among 3,700;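 active = thallium entry rate above the same plate's blocked-transporter control wells by more than 3 SD; inconclusive = the two repeat wells disagree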;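 note: raw slope of fluorescence over initial fluorescence between 10 and 20 s after thallium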
# KCC2 secondary2 = KCC2 (human) modulation, second secondary assay; shares compounds with Cl transport mod; AID 1715; hit rate 23% among 3,700; normalized thallium flux at 10 µM; HEK293-KCC2, thallium flux FluoZin2 fluorescence; actives lie on both sides; F/F0 rise rate, 10–20 s post-thallium;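 active = thallium flux slope more than 3 SD above or below the plate's solvent-only control mean, mostly below; inconclusive = the two repeat wells disagreed; inactive = no significant shift from solvent-only controls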;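 note: raw slope with 0.1% DMSO as baseline and bumetanide as block control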
# HEK293 Tl flux = acts in parental HEK cells, KCC2 counter-screen; hit rate 46% among 3,700; AID 1716; shares compounds with Cl transport mod; thallium flux rate (normalised fluorescence) at 10 µM; HEK293 parental cells, thallium flux FluoZin2, ouabain; baseline-ratio fluorescence slope, 10–20 s after thallium;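 active = thallium flux rate significantly above the same plate's solvent-only control wells, beyond their mean plus 3 SD; inconclusive = the two replicate wells gave conflicting results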
# KCC2 retest ouab = KCC2 (human) modulation, ouabain retest; hit rate 48% among 3,700; shares compounds with Cl transport mod; raw Tl+ flux slope (below DMSO = inhibition, above = activation) at 10 µM; HEK293-KCC2, thallium flux FluoZin2 fluorescence; bidirectional: low = inhibitor, high = activator;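 active = thallium flux slope beyond 3 SD from same-plate DMSO control mean in most replicates, usually higher, sometimes lower; inconclusive = repeat tests gave conflicting results; inactive = no significant difference from controls in most replicates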;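 note: slope of initial-normalized fluorescence between seconds 10 and 20 after thallium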
# HEK293 Tl flux2 = counter-screen for KCC2 modulators: effect in parental HEK293 cells | shares compounds with Cl transport mod | thallium flux FluoZin-2 fluorescence slope | thallium flux slope at 10 µM | hit rate 33% among 3,700 | AID 1718;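 active = thallium flux slope above the same plate's solvent-control mean plus 3 SD in both duplicate wells; inconclusive = duplicate wells that disagreed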;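 note: run without ouabain in cells lacking the KCC2 cotransporter; slope of fluorescence scaled to its starting value between 10 and 20 s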
# * = called active by the depositor; i = inactive; ? = inconclusive; · = not tested or not shown.
SMILES,HSV replic up,STAT3 act,STAT1 act,Cl transport mod,STAT3 inh,STAT1 inh,KCC2 sec1,KCC2 bumet counter,KCC2 secondary2,HEK293 Tl flux,KCC2 retest ouab,HEK293 Tl flux2
COc1cccc(-c2nnc(NC(=O)c3ccc4ncsc4c3)o2)c1,i,94,104,8.8*,7,-4,0.013*,0.038*,0.032,0.017*,0.033*,?
O=C(NC(=S)NNC(=O)c1cnccn1)c1ccc(Cl)cc1,i,·,·,9.1*,·,·,0.012,0.013*,0.036,?,?,?
O=C(CSc1nnc2c(Cl)cc(Cl)cn12)N1CCN(c2ccc(F)cc2)CC1,i,102,102,0.13,-3,-3,·,·,·,·,·,·
O=C1CC(c2nc3ccccc3[nH]2)CN1Cc1ccccc1 (centres undefined),i,96,111,-3.4*,10,-13,0.012*,?,0.03,0.0082,0.021,0.011
O=c1c2sccc2[nH]c(=S)n1Cc1ccccc1,i,80,99,68*,25,0,0.0088,0.11*,0.084*,0.086*,0.094*,0.079*
Nc1ccc(Br)c2c1C(=O)c1ccccc1C2=O,i,86,116,-3.8*,21,-18,?,?,0.032,?,0.018,0.011
O=C(NC(=S)NNC(=O)c1ccccc1O)c1ccco1,i,99,102,3.5*,6,-3,0.011,0.013*,0.035,?,?,0.011
COc1ccc(OCC(=O)NC(=S)NNC(=O)COc2ccc(Br)cc2Cl)cc1,i,110,99,13*,0,-1,0.011,0.026*,0.033,0.019*,0.026,0.013*
C#Cc1ccc([C@@H]2C=C(C(=O)N3CCN(Cc4ccc5c(c4)OCO5)CC3)O[C@H](OCCCCO)C2)cc1,·,·,88,0.028,·,14,·,·,·,·,·,·
Cc1cc(C)n(-c2nc(SCCN(C)C)c3c4c(sc3n2)CCCC4)n1,i,110,98,6.2*,-8,2,0.0072,0.02*,0.037,0.014*,0.025*,0.016*
CCOC(=O)N1CCN(Cc2nc(N)nc(Nc3ccc(Oc4ccccc4)cc3)n2)CC1,i,95,97,-4.1*,12,3,0.0065,0.0038,0.028,0.0073,0.017,0.0096
COc1ccc(S(=O)(=O)N(CCc2ccccc2)CC(=O)O)cc1Cl,i,98,99,-3.8*,4,1,0.0099,?,0.027*,0.0044,0.017*,0.012
O=c1[nH]n(-c2cccc3cccnc23)c(=O)c2ccccc12,i,104,100,1.2,0,0,·,·,·,·,·,·
COC(=O)c1ccc(NC(=O)CSC2=NC(=O)C(c3ccccc3)C(=O)N2)cc1 (centres undefined),i,97,103,9.2*,1,-3,0.0095,?,0.031,0.0074,0.019,?
CC1(C)Cc2c(sc3c2c(N)nc(=S)n3Cc2ccccc2)CO1,i,100,100,0.3,2,0,·,·,·,·,·,·
COc1ccc2[nH]c3c(=O)n4c(nc3c2c1)SCC4,i,82,93,0.79,24,7,·,·,·,·,·,·
O=C(Nc1ccccc1C(=O)N1CCOCC1)c1ccc(F)cc1,i,104,99,-0.4,-8,1,·,·,·,·,·,·
Cc1ccccc1Nc1nc(-c2sc(NC(=O)c3ccco3)nc2C)cs1,i,99,109,0.4,6,-10,·,·,·,·,·,·
CCN(CC(=O)NCc1ccc(Cl)cc1)S(=O)(=O)c1ccc(NC(C)=O)cc1,i,104,96,0.05,3,3,·,·,·,·,·,·
O=C(CN(c1ccc2c(c1)OCCO2)S(=O)(=O)c1ccccc1)N1CCN(Cc2ccccc2)CC1,i,108,104,-4.1*,3,-5,0.0061,?,0.023*,0.0072,?,0.01
COc1ccccc1CN(Cc1nc2ccccc2c(=O)[nH]1)S(=O)(=O)c1ccc(C)cc1,i,98,101,·,8,-1,0.0094,0.0059,0.03,0.0071,0.019,0.01
Cc1cc(Br)ccc1OCC(=O)NNC(=O)c1cnccn1,i,81,100,8.8*,26,0,0.017,0.027*,?,0.022*,0.028*,0.024*
O=C(COC(=O)C12CC3CC(CC(C3)C1)C2)Nc1nccs1,i,100,103,-1.1,5,-4,·,·,·,·,·,·
O=C(/C=C/c1ccccc1[N+](=O)[O-])NCc1cccnc1,i,107,100,0.59,-13,0,·,·,·,·,·,·
Cc1ccc(C(=O)N2CCCC2)cc1Br,i,96,102,-3.1*,10,-2,0.0096,?,0.034,0.0077,0.021,0.011
SMILES,HSV replic up,STAT3 act,STAT1 act,Cl transport mod,STAT3 inh,STAT1 inh,KCC2 sec1,KCC2 bumet counter,KCC2 secondary2,HEK293 Tl flux,KCC2 retest ouab,HEK293 Tl flux2
COC(=O)CCC(=O)COc1ccccc1C#N,i,92,103,-0.4,15,-4,·,·,·,·,·,·
CC(C)(C)n1nc2c(c1NC(=O)COc1ccc3ccccc3c1)CS(=O)(=O)C2,i,104,98,-3.3,-1,2,·,·,·,·,·,·
COc1ccc(C(=O)NNC(=O)C(=O)NCc2ccccc2)cc1,i,99,99,·,5,-1,0.016,0.019*,0.029,0.017*,0.022*,0.018*
Cc1ccc(NC(=S)NNc2ccc([N+](=O)[O-])cc2S(=O)(=O)Nc2ccccc2C(=O)O)cc1C,i,102,88,-6.1*,-1,13,0.0069,0.0047,0.025*,?,0.012*,?
Cc1ccc(C(=O)NC(=S)Nc2cccc3nsnc23)cc1,i,105,108,0.86,2,-9,·,·,·,·,·,·
O=C1COc2ccc(-c3csc(=Nc4ccc(OC(F)F)cc4)n3CC3CCCO3)cc2N1 (centres undefined),i,88,100,-4.8*,17,1,0.0071,0.0051,0.028,0.0075,0.017,0.01
Cc1ccc(NC(=O)C2C3CCCC2C3c2ccccc2)cc1 (centres undefined),i,99,112,1.4,1,-14,·,·,·,·,·,·
